High-throughput results deposited in PubChem BioAssay by several laboratories.
Compounds with a hit are over-represented: about 2.8% of the library has one in this group of screens.
Biofilm kill mix – clotrimazole potentiators killing C. albicans biofilm, primary screen, 4-compound mixtures; hit rate 0.02% among 120,000; C. albicans biofilm persisters + clotrimazole, fluorescence viability; primary screen in compound mixtures of four per well; inhibition, % at 7.6 µM;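 active means inhibition above 30.3% in the primary screen of four-compound pools, then above 30% when the compound was retested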;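 further: compounds exposed to preformed 24 h biofilms for 48 h; 0% = untreated biofilm control and 100% = clotrimazole plus chlorhexidine kill blank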
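Incubation: 24 h biofilm formation, then 48 h compound exposure, 37 °C | Material: C. albicans biofilms | Buffer or medium: RPMI/MOPS medium, pH 7.0 | Measured by: 2-h Alamar Blue fluorescence, 535/590 nm excitation/emission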
Arbovirus inh – antivirals against arbovirus infection, primary screen, cell-based, full library, 10K replicate subset; AID 1251, 2008; arbovirus infection cell-based antiviral screen; hit rate 0.37% among 200,000; inhibition, % at 10 µM; in the data active means inhibition above about 30%
Bim-Mcl-1 – inhibitors of Bim peptide binding to Mcl-1, primary screen, biochemical, bead-based flow cytometry, multiplex. Bim peptide-Mcl-1 binding. inhibition, % at 10 µM. hit rate 0.1% among 190,000. AID 1009, 2008; in the data active means inhibition above about 40%;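 further: 0% = no compound tracer wells and 100% = peptide blocker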
Target sequence (Q07820 whole entry, looked up): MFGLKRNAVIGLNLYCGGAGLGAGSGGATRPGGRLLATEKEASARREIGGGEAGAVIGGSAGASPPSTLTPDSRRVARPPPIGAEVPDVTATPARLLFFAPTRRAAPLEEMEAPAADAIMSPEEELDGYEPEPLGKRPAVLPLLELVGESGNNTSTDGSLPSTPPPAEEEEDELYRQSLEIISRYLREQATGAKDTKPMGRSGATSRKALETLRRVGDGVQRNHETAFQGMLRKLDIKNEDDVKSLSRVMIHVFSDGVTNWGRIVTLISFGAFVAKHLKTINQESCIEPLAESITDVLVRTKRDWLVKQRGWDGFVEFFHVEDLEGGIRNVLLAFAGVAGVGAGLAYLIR
Mcl1-Noxa inh – Mcl-1/Noxa binding inhibitors, primary screen, biochemical, TR-FRET, 1536-well. hit rate 1.5% among 220,000. inhibition, % at 21.7 µM. TR-FRET Mcl-1/Noxa peptide binding, 2 h. AID 1022, 2008;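 active means compounds that cut the protein-peptide binding signal by more than 50% relative to plate controls in a single-dose test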;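 further: His-tagged Mcl-1 with rhodamine Noxa BH3 peptide and terbium anti-His antibody; 0% = Mcl-1 plus Noxa peptide wells and 100% = peptide-only wells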
Mcl1 Bid PPI – Mcl-1/Bid binding inhibitors, primary screen, biochemical, TR-FRET, 1536-well; hit rate 0.97% among 220,000; TR-FRET Mcl-1/Bid-Dy647 peptide binding; inhibition, % at 21.7 µM;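 active means compounds that cut the binding signal by more than half at the single screening dose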;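 further: His-tagged Mcl-1 with europium anti-His antibody binding Bid BH3 peptide; 0% = Mcl-1 plus peptide wells and 100% = peptide-only wells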
m-calpain inh – inhibitors of pig calpain II, primary screen, biochemical, fluorogenic peptide substrate, 1536-well; inhibition, % at 16 µM; hit rate 0.37% among 220,000; purified calpain II, 30 min;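 active means inhibition above about 50%, limit read from the data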
* marks the source's active call; other numbers are inactive results; i = inactive; . = not tested or not shown; ! = not active in a repeat.

SMILES	Biofilm kill mix	Arbovirus inh	Bim-Mcl-1	Mcl1-Noxa inh	Mcl1 Bid PPI	m-calpain inh
C=CCN1c2ccccc2[C@]23C[C@@H](C(=O)OC)N(C(=O)NCCC)C2=NC(C(=O)OC)=C(C(=O)OC)[C@H]13	17	.	.	-2	7	-31
CCN=C1S/C(=C\c2ccc(-c3cccc(C(=O)O)c3)o2)C(=O)N1CC	6	41*	4	35	-22	-147
CC1CC(CC(=O)NC(=S)Nc2ccccc2Cl)C(=O)O1 (stereo not drawn)	3	0	5	26	-27	7
O=C1C2C3C=CC(CO)(O3)C2C(=O)N1c1ccccc1-c1ccccc1 (stereo not drawn)	.	-1	-14	53*	5	-13
Cn1nnnc1SC(C(=O)Nc1cccc(C(F)(F)F)c1)c1ccccc1 (stereo not drawn)	10	10	-2	8	-17	54*
Cc1ccccc1OCC(=O)N/N=C/c1ccccn1	2	-11	64*	-1	-14	10
CCNC(=O)c1ccccc1SCC(=O)Nc1ccc(F)cc1	16	1	2	16	-15	1
Nc1c(-c2ccccc2)c(CSc2nc3ccccc3[nH]2)nn1-c1ccc(C(=O)O)cc1	10	-7	0	0	-59	-31
CCN(CCS(=O)(=O)c1ccc(Cl)cc1)C(=O)Nc1ccc(Cl)cc1	-5	.	.	-23	0	11
O=C(CSc1nc2nn(-c3ccccc3)c(=O)c-2c2n1CCCCC2)NCCc1ccccc1	17	32*	0	55*	-12	14
COc1cccc(N=C(N)N)c1	11	6	0	-11	-4	-4
Cc1cc(C(=O)COC(=O)c2ccccc2Br)c(C)n1CC1CCCO1 (stereo not drawn)	21	.	.	6	-52	7
C[c-]1[c-](C)[c-](C)[c-](C)[c-]1C.[Fe].c1cc2nccc(N3CCCC3)[c-]2c1 (stereo not drawn)	17	.	.	55*!	-107	-6
CS/C(=N\S(=O)(=O)c1cccs1)NC(=O)CSc1nc2ccccc2s1	.	-7	1	53*	-5	-10
CC1=NNC(=O)C1CC(=O)N/N=C(\C)c1ccco1 (stereo not drawn)	16	0	0	112*	-51	3
O=C(/C=C/c1c(F)cccc1Cl)c1ccc(O)cc1	29	.	.	18	-31	-20
COc1ccc(NC(=O)c2noc3c2CCC3)cc1	.	0	-1	38	-11	-65
CCOC(=O)NC(=O)CSc1nc(-c2ccc(C)c(C)c2)cn1-c1ccccc1	18	10	-1	22	-39	11
Cc1cc(=O)[nH]c(SCC(=O)c2ccc3c(c2)NC(=O)CO3)n1	12	.	.	18	97*	18
COc1ccc(-c2nn3cnnc3s2)cc1OC	.	4	1	-6	53*	-40
COc1ccccc1NS(=O)(=O)/C=C/c1ccccc1	14	-3	-1	7	-12	-5
CCOC(=O)c1c(C)[nH]c(C(=O)COC(=O)/C=C/c2ccc3c(c2)OCO3)c1C	11	-1	-1	24	56*	-12
CCC(=O)NC(c1ccc(N(C)C)cc1)c1c(O)ccc2ccccc12 (stereo not drawn)	-9	3	1	51*	-18	8
C=CCSc1nnc(C)c(/C=C/Nc2ccc(Cl)cc2)n1	-31	-5	2	-6	-30	-2
Cc1ccc(O)c(C(=O)c2cnc3c(c2)c(-c2ccc(F)cc2)c(C#N)c(=O)n3C)c1	10	4	-2	19	4	-47
SMILES	Biofilm kill mix	Arbovirus inh	Bim-Mcl-1	Mcl1-Noxa inh	Mcl1 Bid PPI	m-calpain inh
CCN(CC)C(=O)Oc1ccc(Br)cc1C(=O)Nc1ccc(F)cc1F	20	.	.	10	-13	12
Cc1ccc(CNc2ccc(O)cc2)cc1	.	0	1	52*	-18	-54
CCCOC(=O)C1[C@H]2C(=O)N(CCCOC)C[C@]23C=C[C@H]1O3 (stereo partly drawn)	.	5	-2	59*	-8	8
CCN(CC(=O)Nc1c(F)cccc1F)C(=O)COc1ccc2c(C)cc(=O)oc2c1	4	0	0	-5	7	-107
CCOC(=O)C1CCN(C(=O)Nc2ccc3nc(-c4ccco4)c(-c4ccco4)nc3c2)CC1	.	0	19	97*	25	-104
CC(=O)n1cc(-c2ccncc2)c2ccccc21	.	3	0	11	11	-14
Cc1ccc(Nc2cc(C)c3c(O)cccc3n2)cc1C	-33	.	.	54*	-25	-15
Cc1ccc(/C=N/N=C2/NC(=O)C(CC(=O)N3CCOCC3)S2)cc1 (stereo not drawn)	3	2	-5	5	-11	33
O=C(NCC1CC1)c1ccc(Nc2nc3ccc(Br)cc3[nH]2)cc1	.	-8	0	52*	13	-7
CCCc1ccc(Oc2cn[nH]c2-c2ccc(O)c(C)c2O)cc1	.	-43	-3	15	11	53*
COCCNC(=O)COc1ccc(C)cc1C(=O)c1cc(C#N)c(=O)n(C2CC2)c1	8	3	-1	25	-20	15
COc1cc(NC(=O)c2ccc3c(=O)n(Cc4ccco4)c(=S)[nH]c3c2)cc(OC)c1OC	.	-4	-2	43	52*	11
COc1ccc(CNC(=O)C/C(C)=N/NC(=O)COc2ccccc2)cc1	15	4	1	4	-20	-15
Cc1ccc2nsnc2c1S(=O)(=O)NCCc1c(C)[nH]c2ccc(F)cc12	.	-9	0	8	55*	6
COc1ccc(CC(=O)OCC(=O)NCc2ccccc2Cl)cc1	12	4	0	13	-20	-8
Cc1ccc(/C=c2\sc3nc(-c4ccco4)nn3c2=O)o1	.	-1	5	77*	25	-75
CN(C)C(=O)OCC1COc2ccccc2O1 (stereo not drawn)	7	.	.	6	-1	-24
Nc1ccc(Cl)c(S(=O)(=O)Nc2ccc(Cl)cc2)c1	13	.	.	2	-34	-14
COc1ccc(CNc2nc3c(c(=O)n(Cc4ccc(F)cc4)c(=O)n3C)n2C)cc1	.	-20	-3	1	-42	80*
O=C(CSc1nnc(-c2ccncc2)o1)NCc1ccccc1	7	-6	-5	-1	-4	21
Cc1ccc(NC(=S)NNS(=O)(=O)c2ccc3ccccc3c2)cc1Cl	11	-1	0	20	-66	4
Cc1ccc(/C=N/n2cc(-c3ccccc3)[nH]c2=S)s1	14	-4	-8	54*	-47	15
Cc1c(C(=O)NCc2cccnc2)sc2nc(-c3ccccc3)cn12	.	-23	.	.	.	.
Cc1ccc2c(c1)C1CCCC3C1N2CC(=O)N3Cc1ccccc1 (stereo not drawn)	.	32*	-3	51*	-55	-238
CSS(=O)(=O)c1cccc2cccnc12	17	.	.	-8	-38	-16
CN(C)/C=C/C(=O)c1ccccc1OCc1cnc(Cl)s1	16	8	1	-5	-28	5
